Measurements as given in ChEMBL document CHEMBL1145471, “Small molecule regulators of autophagy identified by an image-based high-throughput screen” (Proc Natl Acad Sci U S A, 2007).

Experiments:
Type in all cases: functional
H4 [1] = assay: Induction of light chain 3-GFP level in human H4 cells at 8.9 uM after 24 hrs by high throughput fluorescence microscopy relative to control
In short: (§1)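 H4 cells stably expressing LC3-GFP, grown in DMEM with 10% FBS, penicillin/streptomycin and 2 mM L-glutamine at 37°C, 5% CO2. Cells were seeded in 96-well plates and exposed to library compounds at 3–12 μM for 24 h, then fixed in 4% paraformaldehyde and stained with 3 μg/ml DAPI. LC3-GFP spot number, size and intensity were measured by high-throughput fluorescence microscopy and expressed relative to DMSO. Triplicates, mean ± SD.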

H4 [2] = assay: Increase in light chain 3-GFP+ autophagosome vesicle number per cell in human H4 cells at 8.9 uM after 24 hrs by high throughput fluorescence microscopy relative to control; in short: as §1
H4 [3] = assay: Increase in light chain 3-GFP+ autophagosome vesicle intensity per cell in human H4 cells at 8.9 uM after 24 hrs by high throughput fluorescence microscopy relative to control
In short: (§2)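 H4 cells stably expressing LC3-GFP were grown in DMEM with 10% FBS and 2 mM L-glutamine at 37°C, 5% CO2. They were exposed to each compound for 24 h, with DMSO as negative and rapamycin as positive control. Cells were then fixed in 4% paraformaldehyde and stained with 3 μg/ml DAPI. High-throughput fluorescence imaging scored LC3-GFP spot number, size and intensity, expressed relative to DMSO. Mean ± SD of triplicates; experiments repeated three times.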

H4 [4] = assay: Increase in light chain 3-GFP+ autophagosome vesicle area per cell in human H4 cells at 8.9 uM after 24 hrs by high throughput fluorescence microscopy relative to control
In short: (§3)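 H4 cells stably expressing LC3-GFP, seeded in 96-well plates and exposed to compound for 24 h; screening concentrations were 3–12 μM, with rapamycin 0.22 μM and bafilomycin A1 0.40 μM. Cells fixed in 4% paraformaldehyde and stained with 3 μg/ml DAPI. Number, size and intensity of LC3-GFP spots measured by high-throughput fluorescence microscopy and expressed as percent of DMSO-treated wells. Rapamycin was the positive control. Triplicate wells, mean ± SD; experiments repeated three times.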

H4 [5] = assay: Induction of light chain 3-GFP level in human H4 cells at 7.6 uM after 24 hrs by high throughput fluorescence microscopy relative to control; in short: as §1
H4 [6] = assay: Increase in light chain 3-GFP+ autophagosome vesicle intensity per cell in human H4 cells at 7.6 uM after 24 hrs by high throughput fluorescence microscopy relative to control; in short: as §2
H4 [7] = assay: Increase in light chain 3-GFP+ autophagosome vesicle area per cell in human H4 cells at 7.6 uM after 24 hrs by high throughput fluorescence microscopy relative to control; in short: as §3
H4 [8] = assay: Increase in light chain 3-GFP+ autophagosome vesicle number per cell in human H4 cells at 7.6 uM after 24 hrs by high throughput fluorescence microscopy relative to control; in short: as §2
H4 [9] = assay: Increase in long-lived protein degradation in human H4 cells after 1 hr relative to control; parameters: concentration or dose not given beside the values
H4 [10] = assay: Increase in long-lived protein degradation in human H4 cells after 2 hrs relative to control; parameters: concentration or dose not given beside the values
H4 [11] = assay: Effect on FYVE-RFP+ vesicle intensity per cell in human H4 cells after 2 hrs relative to control; parameters: concentration or dose not given beside the values
In short: (§4)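 H4 cells stably expressing FYVE-RFP (H4-FYVE), grown in DMEM with 10% FBS, penicillin/streptomycin and 2 mM L-glutamine at 37°C, 5% CO2, seeded in 96-well plates and exposed to compound. Fixed in 4% paraformaldehyde, nuclei stained with 3 μg/ml DAPI, FYVE-RFP+ vesicles quantified by high-throughput fluorescence microscopy against DMSO control. Triplicate wells, mean ± SD.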

H4 [12] = assay: Increase in light chain 3-GFP+ autophagosome vesicle number per cell in human H4 cells at 8.8 uM after 24 hrs by high throughput fluorescence microscopy relative to control; in short: as §1
H4 [13] = assay: Increase in long-lived protein degradation in human H4 cells after 4 hrs relative to control; parameters: concentration or dose not given beside the values
H4 [14] = assay: Increase in light chain 3-GFP+ autophagosome vesicle area per cell in human H4 cells at 8.8 uM after 24 hrs by high throughput fluorescence microscopy relative to control; in short: as §3
H4 [15] = assay: Increase in light chain 3-GFP+ autophagosome vesicle intensity per cell in human H4 cells at 8.8 uM after 24 hrs by high throughput fluorescence microscopy relative to control; in short: as §2
H4 [16] = assay: Effect on FYVE-RFP+ vesicle intensity per cell in human H4 cells after 8 hrs relative to control; parameters: concentration or dose not given beside the values; in short: as §4
H4 [17] = assay: Increase in long-lived protein degradation in human H4 cells after 24 hrs relative to control; parameters: concentration or dose not given beside the values
H4 [18] = assay: Effect on FYVE-RFP+ vesicle intensity per cell in human H4 cells after 4 hrs relative to control; parameters: concentration or dose not given beside the values; in short: as §4
H4 [19] = assay: Induction of light chain 3-GFP level in human H4 cells at 8.8 uM after 24 hrs by high throughput fluorescence microscopy relative to control; in short: as §1
H4 [20] = assay: Increase in light chain 3-GFP+ autophagosome vesicle area per cell in human H4 cells at 11.3 uM after 24 hrs by high throughput fluorescence microscopy relative to control
In short: (§5)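 H4 cells stably expressing LC3-GFP, seeded in 96-well plates and exposed to compound for 24 h; fixed in 4% paraformaldehyde, nuclei stained with 3 μg/ml DAPI. Automated fluorescence microscopy scored number, size and intensity of LC3-GFP spots; values expressed relative to DMSO-treated wells, rapamycin positive control. Triplicate wells, mean ± SD; experiments repeated three times.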

H4 [21] = assay: Increase in light chain 3-GFP+ autophagosome vesicle number per cell in human H4 cells at 7.4 uM after 24 hrs by high throughput fluorescence microscopy relative to control
In short: (§6)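 H4 cells stably expressing LC3-GFP, kept in DMEM/10% FBS at 37°C, 5% CO2, were seeded in 96-well plates and exposed to compound for 24 h. Cells were then fixed in 4% paraformaldehyde and stained with 3 μg/ml DAPI. Automated fluorescence microscopy scored the number, size and intensity of LC3-GFP spots. Values are percent of DMSO wells, in triplicate, mean ± SD. Rapamycin served as positive control.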

H4 [22] = assay: Increase in light chain 3-GFP+ autophagosome vesicle intensity per cell in human H4 cells at 11.3 uM after 24 hrs by high throughput fluorescence microscopy relative to control; in short: as §5
H4 [23] = assay: Induction of light chain 3-GFP level in human H4 cells at 7.4 uM after 24 hrs by high throughput fluorescence microscopy relative to control; in short: as §6
H4 [24] = assay: Decrease in FYVE-RFP+ vesicle intensity per cell in human H4 cells after 4 hrs relative to control; parameters: concentration or dose not given beside the values; in short: as §4
H4 [25] = assay: Increase in light chain 3-GFP+ autophagosome vesicle intensity per cell in human H4 cells at 6.4 uM after 24 hrs by high throughput fluorescence microscopy relative to control; in short: as §2
H4 [26] = assay: Increase in light chain 3-GFP+ autophagosome vesicle area per cell in human H4 cells at 6.4 uM after 24 hrs by high throughput fluorescence microscopy relative to control; in short: as §3
H4 [27] = assay: Decrease in FYVE-RFP+ vesicle intensity per cell in human H4 cells after 8 hrs relative to control; parameters: concentration or dose not given beside the values; in short: as §4
H4 [28] = assay: Induction of light chain 3-GFP level in human H4 cells at 6.4 uM after 24 hrs by high throughput fluorescence microscopy relative to control; in short: as §1
H4 [29] = assay: Decrease in FYVE-RFP+ vesicle intensity per cell in human H4 cells after 2 hrs relative to control; parameters: concentration or dose not given beside the values; in short: as §4
H4 [30] = assay: Increase in light chain 3-GFP+ autophagosome vesicle number per cell in human H4 cells at 6.4 uM after 24 hrs by high throughput fluorescence microscopy relative to control; in short: as §2
H4 [31] = assay: Increase in light chain 3-GFP+ autophagosome vesicle area per cell in human H4 cells at 0.4 uM after 24 hrs by high throughput fluorescence microscopy relative to control; in short: as §5
H4 [32] = assay: Induction of light chain 3-GFP level in human H4 cells at 0.4 uM after 24 hrs by high throughput fluorescence microscopy relative to control; in short: as §6
H4 [33] = assay: Increase in light chain 3-GFP+ autophagosome vesicle intensity per cell in human H4 cells at 0.4 uM after 24 hrs by high throughput fluorescence microscopy relative to control; in short: as §5
H4 [34] = assay: Increase in light chain 3-GFP+ autophagosome vesicle number per cell in human H4 cells at 0.4 uM after 24 hrs by high throughput fluorescence microscopy relative to control; in short: as §5

Question: With C[C@H]([C@H](C)N1CC(=O)NC(=O)C1)N1CC(=O)NC(=O)C1 as the compound, how does the Activity (H4 [1]) read?
Answer: Its Activity is 45.03%.

Question: And the Activity (H4 [2])?
Answer: Its Activity is 339.59%.

Question: What about the Activity (H4 [3]) of the same compound?
Answer: Its Activity is 483.18%.

Question: What about the Activity (H4 [4]) of the same compound?
Answer: The Activity was 402.47%.

Question: Oc1ccc(-c2nc(-c3ccc(F)cc3)c(-c3ccncc3)[nH]2)cc1 [SB-202190] was tested. Which Activity (H4 [5]) did it give?
Answer: The Activity was 91.14%.

Question: What about the Activity (H4 [6]) of the same compound?
Answer: Its Activity is 169.71%.

Question: And the Activity (H4 [7])?
Answer: Its Activity is 160.87%.

Question: And the Activity (H4 [8])?
Answer: The Activity was 151.97%.

Question: With O=C(/C=C/c1ccc(O)c(O)c1)OCCc1ccccc1 [CAFFEIC ACID PHENETHYL ESTER] as the compound, how does the Activity (H4 [9]) read?
Answer: The Activity was 122.08%.

Question: What about the Activity (H4 [10]) of the same compound?
Answer: Its Activity is 128.4%.

Question: And the Activity (H4 [11])?
Answer: The Activity was 86.89%.

Question: What about the Activity (H4 [12]) of the same compound?
Answer: Its Activity is 147.15%.

Question: And the Activity (H4 [13])?
Answer: The Activity was 120.18%.

Question: And the Activity (H4 [14])?
Answer: Its Activity is 160.43%.

Question: What about the Activity (H4 [15]) of the same compound?
Answer: The Activity was 150.18%.

Question: And the Activity (H4 [16])?
Answer: The Activity was 69.14%.

Question: And the Activity (H4 [17])?
Answer: Its Activity is 106.53%.

Question: And the Activity (H4 [18])?
Answer: The Activity was 71.17%.

Question: And the Activity (H4 [19])?
Answer: Its Activity is 146.2%.

Question: What does the source list for C[C@@]1(CO)[C@H](O)CC[C@@]2(C)[C@H]1CC[C@H]1C[C@@H]3C[C@@]12CC[C@]3(O)CO [APHIDICOLIN]?
Answer: Activity (H4 [20]): 275.5%; Activity (H4 [21]): 216.53%; Activity (H4 [22]): 350.13%; Activity (H4 [23]): 73.06%

Question: With CNC(=O)[C@H](Cc1c[nH]c2ccccc12)NC(=O)[C@@H](CC(=O)NO)CC(C)C [ILOMASTAT] as the compound, how does the Activity (H4 [9]) read?
Answer: Its Activity is 129.48%.

Question: And the Activity (H4 [24])?
Answer: The Activity was 32.3%.

Question: And the Activity (H4 [25])?
Answer: The Activity was 196.42%.

Question: And the Activity (H4 [10])?
Answer: Its Activity is 115.08%.

Question: What about the Activity (H4 [26]) of the same compound?
Answer: Its Activity is 171.42%.

Question: And the Activity (H4 [27])?
Answer: The Activity was 25.77%.

Question: What about the Activity (H4 [28]) of the same compound?
Answer: Its Activity is 143.94%.

Question: What about the Activity (H4 [13]) of the same compound?
Answer: Its Activity is 104.88%.

Question: And the Activity (H4 [29])?
Answer: The Activity was 30.69%.

Question: And the Activity (H4 [17])?
Answer: Its Activity is 107.46%.

Question: And the Activity (H4 [30])?
Answer: Its Activity is 154.31%.

Question: How did the Activity (H4 [31]) turn out when CO/C1=C\C(C)=C\[C@@H](C)[C@@H](O)[C@@H](C)C/C(C)=C/C=C/[C@H](OC)[C@@H]([C@@H](C)[C@@H](O)[C@H](C)[C@@]2(O)C[C@@H](O)[C@H](C)[C@@H](C(C)C)O2)OC1=O [BAFILOMYCIN A1] was run?
Answer: The Activity was 1608.62%.

Question: What about the Activity (H4 [32]) of the same compound?
Answer: Its Activity is 71.96%.

Question: What about the Activity (H4 [33]) of the same compound?
Answer: The Activity was 4027.54%.

Question: What about the Activity (H4 [34]) of the same compound?
Answer: Its Activity is 691.15%.
